What is called EC50 is the concentration that produces a half-maximal response.

Here are results for 32 molecules from ChEMBL document CHEMBL1157723, “Synthesis and anti-viral activity of azolo-adamantanes against influenza A virus” (Bioorg Med Chem, 2010).

Each structure is given as a SMILES string. ≈ marks a conversion by molar mass, not a printed value.

One series relates to Influenza A virus. The series can be described thus: Antiviral activity against Influenza A virus (A/Puerto Rico/8/34(H1N1)) infected in MDCK cells assessed as virus yield after 48 hrs end-point dilution method. As to conditions: A/Puerto Rico/8/1934(H1N1). In kind it is functional, organism-based. An outline of the steps: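 MDCK monolayers were exposed to serial twofold compound dilutions in MEM with 2 mM arginine, 2 mM glutamine and 2 µg/mL trypsin for 1 h at 37 °C, then infected and cultured 48 h at 36 °C. Supernatant was tested by hemagglutination with 1% chicken erythrocytes (1 h, room temperature) and titre by end-point dilution. ED50 is the concentration decreasing virus production […].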

Series [1] is described as follows: Selectivity index, ratio of CTD50 for MDCK cells to EC50 for Influenza A virus (A/Puerto Rico/8/34(H1N1)). To be noted: dog, read-out: Selectivity Index. In kind it is toxicity, cell-based. An outline of the steps: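 Ratio of CTD50 (MDCK, MTT after 48 h) to ED50 (PR8 yield in MDCK by hemagglutination end-point titration after 48 h at 36 °C), both from twofold dilution series.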

Another series concerns MDCK. The series can be described thus: Cytotoxicity against MDCK cells after 48 hrs by MTT assay. In kind it is cell-based, Canis lupus familiaris. To be noted: dog. Put shortly: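 MDCK cells were grown to monolayer in MEM with 5% fetal calf serum and washed with serum-free MEM. Compounds came from 5 mg/ml DMSO stocks as twofold dilutions of 1000–1 µg/ml in MEM, 48 h at 37 °C. After PBS washes, MTT (0.5 mg/ml) was added for 60 min at 37 °C, the deposit dissolved in DMSO and OD read at 535 nm. CTD50 is the concentration reducing viability 50%.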
A general note: Tetrazolium assays rely on reduction of a dye to a coloured formazan, in cell work by metabolically active cells.

With `OC12CC3CC(C1)CC(N=C=S)(C3)C2`, the EC50 with Influenza A virus was found to be 150 µg/mL (≈ 717 µM). Moreover, the selectivity ratio in series [1] was above 3. This molecule gave an Activity with MDCK above 500 µg/mL.

On to `Cc1nn(C23CC4CC(CC(C4)C2)C3)c(C)c1N`, for which, in the series on Influenza A virus, the EC50 was found to be 100 µg/mL (≈ 408 µM). The selectivity ratio in series [1] was found to be 6. This molecule gave an Activity in the series on MDCK of 600 µg/mL.

Take `CC(N)C12CC3CC(CC(C3)C1)C2` (stereo unspecified) [RIMANTADINE]: in the series with Influenza A virus, the EC50 is 5 µg/mL (≈ 27.9 µM). For the same molecule, the selectivity ratio in series [1] was found to be 12. The Activity with MDCK is 60 µg/mL.

Regarding `OC12CC3CC(C1)CC(n1nn[nH]c1=S)(C3)C2`, in the series on Influenza A virus, the EC50 is 8 µg/mL (≈ 31.7 µM). In series [1], the selectivity ratio is 18. The Activity in the series on MDCK stood at 146 µg/mL.

Consider `CC(N)C12CC3CC(C1)CC(n1ncnn1)(C3)C2.Cl` (stereo unspecified), for which the half-maximal effective concentration (EC50) with Influenza A virus is 23 µg/mL. The selectivity ratio in series [1] was 18. In the series on MDCK, the Activity came to 423 µg/mL.

Turning to `CCn1n[n+](C23CC4CC(CC(C4)C2)C3)nc1[S-]`, the half-maximal effective concentration (EC50) with Influenza A virus is 3 µg/mL (≈ 11.3 µM). Besides, the selectivity ratio in series [1] was determined as 41. Besides, the Activity in the series with MDCK was 125 µg/mL.

As for `Cl.NC12CC3CC(C1)CC(n1ncnn1)(C3)C2`, the EC50 in the series with Influenza A virus came out at 22 µg/mL. Further, the selectivity ratio in series [1] amounted to 25. Further, in the series on MDCK, the Activity came to 552 µg/mL.

With `[S-]c1n[n+](C23CC4CC(CC(C4)C2)C3)nn1-c1ccccc1`, in the series on Influenza A virus, the EC50 was 130 µg/mL (≈ 416 µM). The selectivity ratio in series [1] was determined as 2. The molecule also gave an Activity in the series on MDCK of 300 µg/mL.

`Cc1nnn(C23CC4CC(CC(C4)C2)C3)n1`: the concentration for a half-maximal effect (EC50) in the series with Influenza A virus is 77 µg/mL (≈ 353 µM). Further, the selectivity ratio in series [1] is 7. In addition, the Activity with MDCK was determined as 569 µg/mL.

For the molecule `CCOC(=O)Cc1nnn(C23CC4CC(CC(C4)C2)C3)n1`, the EC50 in the series on Influenza A virus turned out to be 232 µg/mL (≈ 799 µM). Moreover, the selectivity ratio in series [1] came to 4. The same molecule displayed an Activity in the series on MDCK above 1000 µg/mL.

On to `O=C(O)Cc1nnn(C23CC4CC(CC(C4)C2)C3)n1`, for which the EC50 in the series with Influenza A virus was 71 µg/mL (≈ 271 µM). Also, the selectivity ratio in series [1] was above 7. Further, the Activity in the series on MDCK was above 500 µg/mL.

Regarding `CCc1nnn(C23CC4CC(CC(N)(C4)C2)C3)n1.Cl`, in the series on Influenza A virus, the EC50 was found to be 25 µg/mL. In series [1], the selectivity ratio came out at 10. In the series with MDCK, this molecule yielded an Activity of 262 µg/mL.

For `O=S(=O)([O-])O.c1ccc(-n2n[n+](C34CC5CC(CC(C5)C3)C4)nc2SC23CC4CC(CC(C4)C2)C3)cc1`, the EC50 with Influenza A virus stood at 57 µg/mL. The selectivity ratio in series [1] is 5. In the series with MDCK, this molecule displayed an Activity of 289 µg/mL.

As for `Sc1nnnn1-c1ccccc1`, the EC50 with Influenza A virus was above 200 µg/mL. Further, the selectivity ratio in series [1] was below 1. In the series with MDCK, this molecule had an Activity of 151 µg/mL.

On to `S=c1[nH]nnn1C12CC3CC(CC(C3)C1)C2`, for which the EC50 in the series with Influenza A virus was 15 µg/mL (≈ 63.5 µM). For the same molecule, the selectivity ratio in series [1] worked out at 11. Further, the Activity with MDCK came out at 167 µg/mL.

For `c1nnnn1C12CC3CC(CC(C3)C1)C2`, the 50% effective concentration (EC50) in the series on Influenza A virus is 11 µg/mL (≈ 53.8 µM). The selectivity ratio in series [1] was determined as 25. Further, in the series on MDCK, the Activity worked out at 281 µg/mL.

On to `c1nnn(C23CC4CC(CC(C4)C2)C3)n1`, for which the EC50 in the series with Influenza A virus is 56 µg/mL (≈ 274 µM). For the same molecule, in series [1], the selectivity ratio came to 5. The Activity in the series with MDCK stood at 253 µg/mL.

Turning to `Cc1ncn(C23CC4CC(CC(C(C)N)(C4)C2)C3)n1.Cl.Cl` (stereo unspecified), in the series on Influenza A virus, the EC50 was found to be 62 µg/mL. For the same molecule, the selectivity ratio in series [1] turned out to be 15. The molecule further gave an Activity with MDCK of 960 µg/mL.

As for `CCc1nnn(C23CC4CC(CC(C(C)N)(C4)C2)C3)n1.Cl` (stereo unspecified), in the series with Influenza A virus, the EC50 is 6 µg/mL. The selectivity ratio in series [1] is 50. Besides, the Activity with MDCK was 299 µg/mL.

With `c1ncn(C23CC4CC(CC(C4)C2)C3)n1`, the EC50 with Influenza A virus came out at 77 µg/mL (≈ 379 µM). Also, the selectivity ratio in series [1] came out at 5. In addition, the Activity with MDCK is 358 µg/mL.

As for `CCCCOC(=O)Cc1nnn(C23CC4CC(CC(C4)C2)C3)n1`, the EC50 in the series on Influenza A virus was above 1 µg/mL. Besides, the selectivity ratio in series [1] is below 1. Moreover, the Activity in the series with MDCK was below 1 µg/mL.

Consider `Cl.NC12CC3CC(C1)CC(n1cncn1)(C3)C2`, for which, in the series with Influenza A virus, the EC50 is 123 µg/mL. Also, in series [1], the selectivity ratio came to 12. Moreover, the Activity in the series with MDCK came out at 1489 µg/mL.

For `CC(N)C12CC3CC(C1)CC(n1cnc(Cl)n1)(C3)C2.Cl` (stereo unspecified), the EC50 with Influenza A virus came to 15 µg/mL. Also, in series [1], the selectivity ratio came to 9. Also, the Activity in the series on MDCK came out at 140 µg/mL.

`Cl.NC12CC3CC(C1)CC(n1cnc(Br)n1)(C3)C2`: the EC50 in the series on Influenza A virus is 111 µg/mL. For the same molecule, the selectivity ratio in series [1] is 6. For the same molecule, in the series with MDCK, the Activity stood at 620 µg/mL.

For the molecule `CCOC(=O)Cc1nnn(C23CC4CC(CC(N)(C4)C2)C3)n1.Cl`, in the series on Influenza A virus, the EC50 came out at 18 µg/mL. Besides, the selectivity ratio in series [1] amounted to 7. For the same molecule, the Activity with MDCK came to 127 µg/mL.

`Clc1ncn(C23CC4CC(CC(C4)C2)C3)n1`: the EC50 with Influenza A virus turned out to be 59 µg/mL (≈ 248 µM). The selectivity ratio in series [1] was 10. The molecule also returned an Activity in the series with MDCK of 583 µg/mL.

As to `Cc1nnn(C23CC4CC(CC(N)(C4)C2)C3)n1.Cl`, the EC50 in the series with Influenza A virus stood at 13 µg/mL. Moreover, in series [1], the selectivity ratio was determined as 16. In addition, the Activity in the series on MDCK came to 213 µg/mL.

For `NC1N=NC(Cc2nnn(C34CC5CC(CC(C5)C3)C4)n2)=N1` (stereo unspecified), in the series on Influenza A virus, the EC50 turned out to be 0.09 µg/mL (≈ 0.3 µM). In series [1], the selectivity ratio came out at 2. The molecule also had an Activity in the series on MDCK of 0.18 µg/mL.

Turning to `O=c1[nH]nnn1-c1ccccc1`, in the series with Influenza A virus, the EC50 worked out at 294 µg/mL (≈ 1810 µM). In addition, the selectivity ratio in series [1] is 3. The molecule further registered an Activity in the series on MDCK above 1000 µg/mL.

Regarding `Cc1nnn(C23CC4CC(CC(C(C)N)(C4)C2)C3)n1.Cl` (stereo unspecified), the EC50 in the series on Influenza A virus worked out at 8 µg/mL. Besides, the selectivity ratio in series [1] is 30. The molecule further came in with an Activity in the series with MDCK of 242 µg/mL.

Turning to `O=C(O)c1nn(C23CC4CC(CC(C4)C2)C3)cc1Br`, the EC50 with Influenza A virus was found to be 300 µg/mL (≈ 922 µM). Besides, in series [1], the selectivity ratio amounted to 1. In the series with MDCK, this molecule had an Activity of 443 µg/mL.

As for `CC(N)C12CC3CC(C1)CC(n1cnc([N+](=O)[O-])n1)(C3)C2.Cl` (stereo unspecified), in the series with Influenza A virus, the EC50 was 120 µg/mL. For the same molecule, the selectivity ratio in series [1] was 1. In the series on MDCK, this molecule yielded an Activity of 131 µg/mL.
